According to ChEMBL document CHEMBL5653626 (ChemMedChem, 2016):

Columns and labels:
[1] = Clearance in rat hepatocytes; format: ADME, cell-based, Hepatocyte
[2] = Efflux ratio of apparent permeability across basolateral to apical side over apical to basolateral side in human Caco-2 cells at 2 uM measured after 2 hrs; format: ADME, cell-based; details: caco-2, 2 h
In short: (§1)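 Bidirectional Caco-2 transport at 2 μm over 2 h, apical→basolateral and basolateral→apical. Apparent permeability (P_app) is taken from compound transport. Efflux ratio is P_app B→A divided by P_app A→B.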

[3] = Stability in human liver microsomes assessed as maximum bioavailability; format: ADME, Microsome; details: read-out: Fmax
[4] = Clearance in dog liver microsomes; format: ADME, Canis lupus familiaris, Microsome
[5] = target: T1, Solute carrier family 2, facilitated glucose transporter member 4 (Homo sapiens, UniProt P14672); assay: Inhibition of human GLUT4 expressed in CHO cells assessed as reduction in glucose uptake by measuring decrease in ATP production preincubated for 20 mins followed by glucose addition and measured after 15 mins in presence of oxidative phosphorylation inhibitor rotenone by CellTiter-Glo Luminescent Cell Viability Assay; format: cell-based
T1 sequence (P14672 whole entry): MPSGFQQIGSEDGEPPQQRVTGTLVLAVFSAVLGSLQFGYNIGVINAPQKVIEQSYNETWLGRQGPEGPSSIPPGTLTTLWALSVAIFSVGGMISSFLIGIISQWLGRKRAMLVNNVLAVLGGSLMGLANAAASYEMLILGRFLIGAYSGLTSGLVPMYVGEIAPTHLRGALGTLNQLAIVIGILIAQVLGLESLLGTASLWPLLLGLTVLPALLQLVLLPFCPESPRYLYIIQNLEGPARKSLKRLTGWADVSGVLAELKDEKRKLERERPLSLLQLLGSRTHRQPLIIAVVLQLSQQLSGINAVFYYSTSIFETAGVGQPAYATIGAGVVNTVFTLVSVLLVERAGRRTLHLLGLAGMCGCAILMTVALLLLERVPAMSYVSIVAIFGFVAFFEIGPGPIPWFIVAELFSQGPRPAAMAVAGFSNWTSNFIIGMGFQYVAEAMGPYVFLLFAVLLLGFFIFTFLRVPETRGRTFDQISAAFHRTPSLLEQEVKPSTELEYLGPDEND

[6] = target: T2, Solute carrier family 2, facilitated glucose transporter member 3 (Homo sapiens, UniProt P11169); assay: Inhibition of human GLUT3 expressed in human GLUT1-/- DLD-1 cells assessed as reduction in glucose uptake by measuring decrease in ATP production incubated for 15 mins in presence of oxidative phosphorylation inhibitor rotenone by CellTiter-Glo Luminescent Cell Viability Assay; format: cell-based
T2 sequence (P11169 whole entry): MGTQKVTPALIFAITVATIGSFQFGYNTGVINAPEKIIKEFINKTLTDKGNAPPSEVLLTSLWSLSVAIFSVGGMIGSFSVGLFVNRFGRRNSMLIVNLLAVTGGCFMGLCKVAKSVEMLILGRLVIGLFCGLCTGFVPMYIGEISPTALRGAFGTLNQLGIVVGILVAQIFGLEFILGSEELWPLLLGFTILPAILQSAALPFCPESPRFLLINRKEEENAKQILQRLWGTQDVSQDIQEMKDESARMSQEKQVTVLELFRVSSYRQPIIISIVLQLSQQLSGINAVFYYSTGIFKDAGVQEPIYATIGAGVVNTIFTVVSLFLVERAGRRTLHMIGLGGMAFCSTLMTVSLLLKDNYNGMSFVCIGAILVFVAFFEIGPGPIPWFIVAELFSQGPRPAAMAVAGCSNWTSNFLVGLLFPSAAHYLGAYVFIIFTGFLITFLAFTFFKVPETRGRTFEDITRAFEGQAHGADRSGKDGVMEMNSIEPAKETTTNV

[7] = target: T3, Solute carrier family 2, facilitated glucose transporter member 1 (Homo sapiens, UniProt P11166); assay: Inhibition of human GLUT1 expressed in human DLD-1 cells assessed as reduction in glucose uptake by measuring decrease in ATP production incubated for 15 mins in presence of oxidative phosphorylation inhibitor rotenone by CellTiter-Glo Luminescent Cell Viability Assay; format: cell-based
T3 sequence (P11166 whole entry): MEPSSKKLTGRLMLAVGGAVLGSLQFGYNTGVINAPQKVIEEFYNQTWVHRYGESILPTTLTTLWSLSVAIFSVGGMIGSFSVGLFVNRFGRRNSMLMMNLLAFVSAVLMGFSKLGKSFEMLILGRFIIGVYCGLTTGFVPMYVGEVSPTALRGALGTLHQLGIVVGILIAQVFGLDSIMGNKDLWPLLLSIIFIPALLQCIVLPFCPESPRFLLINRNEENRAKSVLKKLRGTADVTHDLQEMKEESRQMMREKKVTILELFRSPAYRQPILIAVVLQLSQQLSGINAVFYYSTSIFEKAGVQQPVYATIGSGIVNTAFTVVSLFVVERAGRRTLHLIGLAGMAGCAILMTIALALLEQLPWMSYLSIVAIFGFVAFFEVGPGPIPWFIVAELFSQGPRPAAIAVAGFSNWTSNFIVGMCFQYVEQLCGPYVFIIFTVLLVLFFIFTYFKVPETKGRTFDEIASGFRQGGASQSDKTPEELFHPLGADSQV

[8] = Clearance in human liver microsomes; format: ADME, Microsome
[9] = Stability in dog liver microsomes assessed as maximum bioavailability; format: ADME, Canis lupus familiaris, Microsome; details: read-out: Fmax
[10] = Stability in dog hepatocytes assessed as maximum bioavailability; format: ADME, Canis lupus familiaris, Hepatocyte; details: read-out: Fmax
[11] = Clearance in mouse liver microsomes; format: ADME, Microsome
[12] = Clearance in dog hepatocytes; format: ADME, cell-based, Canis lupus familiaris, Hepatocyte
[13] = target: T4, Solute carrier family 2, facilitated glucose transporter member 2 (Homo sapiens, UniProt P11168); assay: Inhibition of human GLUT2 expressed in CHO cells assessed as reduction in fructose uptake by measuring decrease in ATP production incubated for 15 mins in presence of oxidative phosphorylation inhibitor rotenone by CellTiter-Glo Luminescent Cell Viability Assay; format: cell-based
T4 sequence (P11168 whole entry): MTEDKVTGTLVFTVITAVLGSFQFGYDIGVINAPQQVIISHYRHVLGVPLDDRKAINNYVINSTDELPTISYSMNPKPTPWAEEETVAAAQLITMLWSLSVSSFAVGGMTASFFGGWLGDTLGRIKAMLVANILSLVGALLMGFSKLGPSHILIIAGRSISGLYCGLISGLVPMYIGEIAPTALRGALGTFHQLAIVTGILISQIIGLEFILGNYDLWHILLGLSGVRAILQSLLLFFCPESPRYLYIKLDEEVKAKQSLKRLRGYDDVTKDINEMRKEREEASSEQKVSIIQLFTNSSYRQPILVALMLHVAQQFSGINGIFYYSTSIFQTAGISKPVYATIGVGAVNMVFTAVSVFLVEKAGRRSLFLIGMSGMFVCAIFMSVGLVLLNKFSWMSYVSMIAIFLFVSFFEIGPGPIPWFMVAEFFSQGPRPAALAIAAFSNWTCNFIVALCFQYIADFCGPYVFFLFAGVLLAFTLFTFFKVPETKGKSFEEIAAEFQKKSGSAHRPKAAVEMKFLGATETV

[14] = Stability in mouse liver microsomes assessed as maximum bioavailability; format: ADME, Microsome; details: read-out: Fmax
[15] = Apparent permeability across apical to basolateral side in human Caco-2 cells at 2 uM measured after 2 hrs; format: ADME, cell-based; details: caco-2, 2 h; in short: as §1
[16] = Clearance in rat liver microsomes; format: ADME, Microsome
[17] = Clearance in human hepatocytes; format: ADME, cell-based, Hepatocyte
[18] = Clearance in monkey hepatocytes; format: ADME, cell-based, Macaca mulatta, Hepatocyte; details: rhesus monkey
[19] = Stability in monkey hepatocytes assessed as maximum bioavailability; format: ADME, Macaca mulatta, Hepatocyte; details: rhesus monkey, read-out: Fmax
[20] = Stability in rat liver microsomes assessed as maximum bioavailability; format: ADME, Microsome; details: read-out: Fmax
[21] = Stability in rat hepatocytes assessed as maximum bioavailability; format: ADME, Hepatocyte; details: read-out: Fmax
[22] = Stability in human hepatocytes assessed as maximum bioavailability; format: ADME, Hepatocyte; details: read-out: Fmax
[23] = Stability in monkey liver microsomes assessed as maximum bioavailability; format: ADME, Macaca mulatta, Microsome; details: rhesus monkey, read-out: Fmax
[24] = Clearance in monkey liver microsomes; format: ADME, Macaca mulatta, Microsome; details: rhesus monkey
[25] = Volume of distribution at steady state in Beagle dog at 0.1 mg/kg, iv; format: ADME, organism-based, Canis lupus familiaris; details: in vivo
In short: (§2)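 Single intravenous dose: 0.3 mg kg⁻¹ in male Wistar rats; 0.1 mg kg⁻¹ in female Beagle dogs. Plasma pharmacokinetics gave steady-state volume of distribution.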

[26] = Stability in dog liver microsomes; format: ADME, Canis lupus familiaris, Microsome
[27] = Volume of distribution at steady state in Wistar rat at 0.3 mg/kg, iv; format: ADME, organism-based; details: in vivo; in short: as §2
[28] = Dose normalized Cmax in Beagle dog at 0.2 mg/kg, po; format: ADME, organism-based, Canis lupus familiaris; details: in vivo

What does the source list for `Cc1c(NC(=O)c2cc(C(N)=O)nc3ccccc23)c(C(F)(F)F)nn1Cc1ccc(C#N)cc1`?
CLhep predicted [1]: 30 mL/min/kg; Ratio [2]: 3.7; Fh [3]: 84%; CLH [4]: 1 mL/min/kg; IC50 [5]: 170 nM; IC50 [6]: 580 nM; IC50 [7]: 6 nM; CLhep predicted [8]: 3.5 mL/min/kg; Fh [9]: 97%; Fh [10]: 95%; CLhep predicted [11]: 23.3 mL/min/kg; CLH [12]: 1.83 mL/min/kg; IC50 [13]: 69000 nM; Fh [14]: 74%

Which CLhep predicted [1] does the source give for `Cc1c(NC(=O)c2cc(C(F)(F)F)nc3ccc(Br)cc23)c(C(F)(F)F)nn1Cc1ccc(F)cc1` here?
The CLhep predicted was 43.3 mL/min/kg.

And the CLhep predicted [11]?
The CLhep predicted was 36.7 mL/min/kg.

And the Fh [14]?
The Fh was 59%.

And the Papp [15]?
Its Papp is 0.35 ×10⁻⁶ cm/s.

What does the source list for `Cc1c(NC(=O)c2cc(C(N)=O)nc3cc(F)ccc23)c(C(F)(F)F)nn1Cc1ccc(C#N)cn1`?
CLhep predicted [1]: 0.667 mL/min/kg; Fh [3]: 86%; CLH [16]: 6.17 mL/min/kg; CLH [4]: 0.017 mL/min/kg; IC50 [5]: 620 nM; CLH [17]: 0.5 mL/min/kg; CLH [18]: 5.33 mL/min/kg; Fh [19]: 88%; Fh [20]: 91%; IC50 [7]: 4 nM; CLhep predicted [8]: 3.17 mL/min/kg; Fh [21]: 99%; Fh [9]: 100%; Fh [22]: 98%; Fh [23]: 84%; CLH [24]: 6.7 mL/min/kg; Fh [10]: 100%; CLhep predicted [11]: 6 mL/min/kg; CLH [12]: 0.017 mL/min/kg; Fh [14]: 93%; Papp [15]: 1.6 ×10⁻⁶ cm/s

With `Cc1c(NC(=O)c2cc(C(N)=O)nc3cc(F)ccc23)c(C(F)(F)F)nn1Cc1ccc(C#N)cc1` [BAY-876] as the compound, how does the CLhep predicted [1] read?
The CLhep predicted was 7.67 mL/min/kg.

And the Fh [3]?
Its Fh is 76%.

What about the Vdss [25] of the same compound?
Its Vdss is 1 L/kg.

What about the IC50 [5] of the same compound?
Its IC50 is 290 nM.

What about the CLH [17] of the same compound?
The CLH was 6.17 mL/min/kg.

What about the CLH [18] of the same compound?
The CLH was 23.3 mL/min/kg.

What about the Stability [26] of the same compound?
Its Stability is “Stable”.

What about the Fh [19] of the same compound?
The Fh was 46%.

And the Fh [20]?
Its Fh is 74%.

What about the CLhep predicted [8] of the same compound?
The CLhep predicted was 5.33 mL/min/kg.

And the Fh [21]?
The Fh was 89%.

What about the Fh [9] of the same compound?
Its Fh is 100%.

And the Vdss [27]?
Its Vdss is 0.79 L/kg.

And the Fh [22]?
Its Fh is 72%.

And the Cmax/dose [28]?
Its Cmax/dose is 0.93 kg/L.

And the Fh [23]?
The Fh was 70%.

And the CLH [24]?
The CLH was 12.7 mL/min/kg.

What about the Fh [10] of the same compound?
The Fh was 90%.

What about the CLH [12] of the same compound?
Its CLH is 3.3 mL/min/kg.

And the Fh [14]?
The Fh was 94%.
